Source: ChEMBL document CHEMBL1671835, “Discovery of a Potent, S1P3-Sparing Benzothiazole Agonist of Sphingosine-1-Phosphate Receptor 1 (S1P1)” (ACS Med Chem Lett, 2011)
Activity calls are given as the source filed them. The calls are words filed in the database; no cut-off is given here.

Experiments:
Rattus norvegicus [1] = assay: Immunomodulatory activity in Lewis rat assessed as reduction of circulating lymphocytes count at 1 mg/kg, po after 24 hrs relative to control; format: functional; parameters: scale not given: the % may be the effect or the level left
Summary of the method: (§1)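 Female Lewis rats dosed orally at 0.3, 1.0 or 3.0 mg/kg in 20% captisol, pH 2, N = 5/group. Blood lymphocyte counts and plasma concentration taken 24 h postdose. Compared with vehicle by ANOVA/Dunnett's test, P < 0.05.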

[2] = target: T1, Sphingosine 1-phosphate receptor 3 (Homo sapiens, UniProt Q99500); assay: Agonist activity at human S1P3 receptor expressed in CHO-K1 cells co-expressing Gq/i5 G-protein assessed as calcium mobilization by FLIPR assay relative to S1P; format: functional, cell-based
Summary of the method: (§2)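 hS1P3 and Gq/i5 co-transfected into CHO-K1 cells; agonism read as Ca2+ mobilization. Percent efficacy is relative to 0.200 μM S1P, and >top concentration is reported when activity stays under 10% of control. Each value is the mean of at least two determinations.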

[3] = target: T2, Sphingosine 1-phosphate receptor 1 (Homo sapiens, UniProt P21453); assay: Agonist activity at human S1P1 receptor expressed in human U2OS cells co-expressing eGFP assessed as receptor internalization after 1 hr relative to 1-(4-(6-benzylbenzofuran-2-yl)-3-fluorobenzyl)azetidine-3-carboxylic acid; format: functional, cell-based
Summary of the method: (§3)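 hS1P1-GFP fusion expressed in U2OS cells; agonism read as receptor internalization. Percent efficacy is relative to 1.00 μM reference agonist, and >top concentration is reported when activity stays under 10% of control. Each value is the mean of at least two determinations.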

[4] = target: T1, Sphingosine 1-phosphate receptor 3; assay: Agonist activity at human S1P3 receptor expressed in CHO-K1 cells co-expressing Gq/i5 G-protein assessed as calcium mobilization by FLIPR assay; format: functional, cell-based; summary of the method: as §2
[5] = target: T2, Sphingosine 1-phosphate receptor 1; assay: Agonist activity at human S1P1 receptor expressed in human U2OS cells co-expressing eGFP assessed as receptor internalization after 1 hr; format: functional, cell-based; summary of the method: as §3
Rattus norvegicus [6] = assay: Immunomodulatory activity in Lewis rat assessed as reduction of circulating lymphocytes count at 3 mg/kg, po after 24 hrs relative to control; format: functional; summary of the method: as §1
[7] = Inhibition of human cytochrome P450; format: ADME
Cynomolgus monkey = assay: Liver blood flow in cynomolgus monkey at 4 mg/kg, iv and 10 mg/kg, po; format: ADME, organism-based, Macaca fascicularis; conditions: in vivo
Summary of the method: (§4)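 Male cynomolgus monkeys, N = 3 per route: iv 4 mg/kg in 20% captisol, pH 4; po 10 mg/kg in 20% captisol with 1% pluronic F68 and 1% HPMC, pH 2. Clearance expressed also as percent of liver blood flow.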

[8] = Half life in Sprague-Dawley rat at 2 mg/kg, iv and 15 mg/kg, po; format: ADME, organism-based; conditions: in vivo
Summary of the method: (§5)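 Female Sprague-Dawley rats, N = 3 per route: iv 2 mg/kg in DMSO; po 15 mg/kg in 20% captisol, pH 2. Clearance expressed also as percent of liver blood flow.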

Rattus norvegicus [9] = assay: Immunosuppressive activity in delayed-type hypersensitivity Lewis rat model assessed as reduction of ovalbumin/complete Freund's adjuvant-induced ear swelling at 0.3 mg/kg, po qd for 10 days; format: functional, organism-based; parameters: dose 0.3 mg/kg
Summary of the method: (§6)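 Female Lewis rats dosed orally once daily for 10 days at 0.1–3.0 mg/kg in 20% captisol, pH 2 (N = 8/group; N = 4 at 3.0 mg/kg). On day 1 rats were immunized with ovalbumin plus complete Freund's adjuvant. One week later ovalbumin was injected intracutaneously into one ear. Ear-thickness change and blood lymphocytes measured 48 h after challenge; compared with vehicle by ANOVA/Dunnett's test.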

[10] = Volume of distribution at steady state in cynomolgus monkey at 4 mg/kg, iv and 10 mg/kg, po; format: ADME, organism-based, Macaca fascicularis; conditions: in vivo, read-out: Vdss; summary of the method: as §4
[11] = Oral bioavailability in Sprague-Dawley rat at 15 mg/kg; format: ADME, organism-based; conditions: in vivo; summary of the method: as §5
Rattus norvegicus [12] = assay: Toxicity in Sprague-Dawley rat assessed as proconvulsive activity at 100 mg/kg, po qd for 4 days; format: organism-based; parameters: dose 100 mg/kg, route oral; conditions: in vivo, 96 h
Summary of the method: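 Sprague-Dawley rats (N = 3) dosed orally at 100 mg/kg once daily for 4 days and observed for proconvulsive activity.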

Rattus norvegicus [13] = assay: Immunomodulatory activity in po dosed Lewis rat assessed as reduction of circulating lymphocytes count after 24 hrs; format: functional, organism-based; summary of the method: as §1
[14] = Half life in cynomolgus monkey at 4 mg/kg, iv and 10 mg/kg, po; format: ADME, organism-based, Macaca fascicularis; conditions: in vivo; summary of the method: as §4
[15] = Fraction unbound in rat plasma at 5 ug/ml by ultracentrifugation analysis; format: ADME, cell-free
Summary of the method: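 Plasma protein binding determined by ultracentrifugation at 5.0 μg/mL test compound.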

[16] = Mutagenic activity in Salmonella Typhimurium by Ames test; format: toxicity; conditions: salmonella enterica subsp. enterica serovar typhimurium
[17] = Clearance in cynomolgus monkey at 4 mg/kg, iv and 10 mg/kg, po; format: ADME, organism-based, Macaca fascicularis; conditions: in vivo; summary of the method: as §4
Rattus norvegicus [18] = assay: Liver blood flow in Sprague-Dawley rat at 2 mg/kg, iv and 15 mg/kg, po; format: ADME, organism-based; conditions: in vivo; summary of the method: as §5
[19] = Cmax in Sprague-Dawley rat at 100 mg/kg, po qd for 4 days; format: ADME, organism-based; parameters: dose 100 mg/kg, route oral; conditions: in vivo
[20] = Mean residence time in cynomolgus monkey at 4 mg/kg, iv and 10 mg/kg, po; format: ADME, organism-based, Macaca fascicularis; conditions: in vivo; summary of the method: as §4
Rattus norvegicus [21] = assay: Immunomodulatory activity in Lewis rat assessed as reduction of circulating lymphocytes count at 0.3 mg/kg, po after 24 hrs relative to control; format: functional; summary of the method: as §1
[22] = Volume of distribution at steady state in Sprague-Dawley rat at 2 mg/kg, iv and 15 mg/kg, po; format: ADME, organism-based; conditions: in vivo, read-out: Vdss; summary of the method: as §5
[23] = Oral bioavailability in cynomolgus monkey at 10 mg/kg; format: ADME, organism-based, Macaca fascicularis; conditions: in vivo; summary of the method: as §4
Rattus norvegicus [24] = assay: Cardiotoxicity in rat assessed as effect on mean arterial pressure at 30 mg/kg, po; format: toxicity, organism-based, Artery; parameters: dose 30 mg/kg, route oral; conditions: in vivo
Summary of the method: (§7)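 Telemetered rats given oral doses; heart rate and mean arterial pressure monitored to set a no-effect level.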

Rattus norvegicus [25] = assay: Cardiotoxicity in rat assessed as effect on heart rate at 30 mg/kg, po; format: toxicity, organism-based; parameters: dose 30 mg/kg, route oral; conditions: in vivo; summary of the method: as §7
[26] = Clearance in Sprague-Dawley rat at 2 mg/kg, iv and 15 mg/kg, po; format: ADME, organism-based; conditions: in vivo; summary of the method: as §5
[27] = AUC (0 to 24 hrs) in Sprague-Dawley rat at 100 mg/kg, po qd for 4 days; format: ADME, organism-based; parameters: time < 24 hr, dose 100 mg/kg, route oral; conditions: plasma
[28] = Mean residence time in Sprague-Dawley rat at 2 mg/kg, iv and 15 mg/kg, po; format: ADME, organism-based; conditions: in vivo; summary of the method: as §5
Rattus norvegicus [29] = assay: Immunosuppressive activity in delayed-type hypersensitivity Lewis rat model assessed as reduction of ovalbumin/complete Freund's adjuvant-induced ear swelling at 1 to 3 mg/kg, po qd for 10 days; format: functional, organism-based; summary of the method: as §6

T1 sequence (Q99500 whole entry): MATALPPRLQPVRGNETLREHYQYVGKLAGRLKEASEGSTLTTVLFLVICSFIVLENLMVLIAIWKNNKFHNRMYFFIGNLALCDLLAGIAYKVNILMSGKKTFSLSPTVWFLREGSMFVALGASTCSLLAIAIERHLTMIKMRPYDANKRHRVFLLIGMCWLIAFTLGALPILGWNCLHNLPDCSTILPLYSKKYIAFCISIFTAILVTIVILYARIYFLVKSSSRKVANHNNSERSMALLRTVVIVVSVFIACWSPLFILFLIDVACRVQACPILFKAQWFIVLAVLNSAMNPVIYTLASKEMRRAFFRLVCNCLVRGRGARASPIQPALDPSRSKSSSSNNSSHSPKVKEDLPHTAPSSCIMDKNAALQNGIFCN
T2 sequence (P21453 whole entry, the tested form may be a part): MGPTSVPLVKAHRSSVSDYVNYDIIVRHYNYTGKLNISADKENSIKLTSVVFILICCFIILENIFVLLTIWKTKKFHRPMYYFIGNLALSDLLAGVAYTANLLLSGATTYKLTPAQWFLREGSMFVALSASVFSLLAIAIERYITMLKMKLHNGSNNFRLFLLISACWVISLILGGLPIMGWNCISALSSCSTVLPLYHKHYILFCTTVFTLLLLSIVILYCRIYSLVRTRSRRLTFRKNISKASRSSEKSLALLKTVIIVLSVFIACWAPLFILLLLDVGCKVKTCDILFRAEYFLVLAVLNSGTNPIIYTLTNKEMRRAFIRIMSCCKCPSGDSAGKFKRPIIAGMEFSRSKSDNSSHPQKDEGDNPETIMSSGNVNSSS

`O=C(O)C1CN(Cc2ccc(-c3nc4cc(Cc5ccccc5Cl)ccc4s3)c(F)c2)C1` showed an Activity (Rattus norvegicus [1]) of 63%, an Efficacy [2] of 41% and an Efficacy [3] of 121%. The EC50 [4] was 4880 nM and the EC50 [5] was 42 nM.

With `O=C(O)C1CN(Cc2ccc(-c3nc4cc(Cc5c(F)cccc5F)ccc4s3)c(F)c2)C1` the Efficacy [3] was 126%, the EC50 [4] was > 25000 nM and the EC50 [5] was 126 nM.

`O=C(O)C1CN(Cc2ccc(-n3cc4ccc(Cc5ccccc5)cc4n3)c(F)c2)C1` gave an Efficacy [2] of 48%, an Efficacy [3] of 100% and an EC50 [4] of 2710 nM. The EC50 [5] was 1810 nM.

In the case of `O=C(O)C1CN(Cc2ccc(-c3nc4cc(Cc5ccccc5)ccc4o3)c(F)c2)C1`, the Efficacy [2] is reported as 77%, the Efficacy [3] is reported as 105% and the EC50 [4] is reported as 354 nM. The EC50 [5] was 325 nM.

In the case of `Cc1cccc(Cc2ccc3sc(-c4ccc(CN5CC(C(=O)O)C5)cc4F)nc3c2)c1`, the Efficacy [3] is reported as 92%, the EC50 [4] is reported as > 2500 nM and the EC50 [5] is reported as 54 nM.

With `O=C(O)C1CN(Cc2ccc(-c3cn4cc(Cc5ccccc5)ccc4n3)c(F)c2)C1` the Efficacy [3] was 115%, the EC50 [4] was > 25000 nM and the EC50 [5] was 6720 nM.

In the case of `O=C(O)C1CN(Cc2ccc(-c3nc4cc(Cc5ccccc5)ccc4s3)c(F)c2)C1`, the Efficacy [2] is reported as 24% and the EC50 [5] is reported as 42 nM.

With `O=C(O)C1CN(Cc2ccc(-c3cn4ccc(Cc5ccccc5)cc4n3)c(F)c2)C1` the Efficacy [2] was 50%, the Efficacy [3] was 110% and the EC50 [4] was 6090 nM. For the same molecule, the EC50 [5] was 741 nM.

With `O=C(O)C1CN(Cc2ccc(-c3nc4cc(Cc5ccccc5F)ccc4s3)c(F)c2)C1` the Efficacy (Rattus norvegicus [6]) was 74%, the “inhibition (INH)” value [7] was “Not Active” and the LBF (Cynomolgus monkey) was 19%. The half-life [8] was 7.5 h, the Efficacy (Rattus norvegicus [9]) was “Active” and the Activity (Rattus norvegicus [1]) was 63%. For the same molecule, the Vd [10] was 1.6 L/kg, the bioavailability [11] was 68% and the Activity (Rattus norvegicus [12]) was “Non-toxic”. The Efficacy [2] was 14%, the Efficacy (Rattus norvegicus [13]) was “Dose-dependent effect” and the Efficacy [3] was 115%. The half-life [14] was 35.2 h, the fraction unbound at 5 ug/ml [15] was 0.021 and the Activity [16] was “Non-toxic”. For the same molecule, the clearance [17] was 8.33 mL/min/kg, the EC50 [4] was 3470 nM and the LBF (Rattus norvegicus [18]) was 10%. For the same molecule, the Cmax [19] was 49000 ng/mL, the MRT [20] was 3.3 h and the Efficacy (Rattus norvegicus [21]) was 34%. For the same molecule, the Vd [22] was 3.3 L/kg, the bioavailability [23] was 23% and the Activity (Rattus norvegicus [24]) was “Non-toxic”. For the same molecule, the Activity (Rattus norvegicus [25]) was “Non-toxic”, the clearance [26] was 5.5 mL/min/kg and the AUC at 24 h [27] was 987 µg·h/mL. For the same molecule, the MRT [28] was 10 h and the Efficacy (Rattus norvegicus [29]) was “Active”.

`O=C(O)C1CN(Cc2ccc(-c3nc4cc(Cc5cccc(Cl)c5)ccc4s3)c(F)c2)C1` gave an Efficacy [2] of 35%, an Efficacy [3] of 141% and an EC50 [4] of 3880 nM. For the same molecule, the EC50 [5] was 49 nM.

`Cc1ccccc1Cc1ccc2sc(-c3ccc(CN4CC(C(=O)O)C4)cc3F)nc2c1` showed an Activity (Rattus norvegicus [1]) of 63%, an Efficacy [2] of 40% and an Efficacy [3] of 118%. The EC50 [4] was 2440 nM and the EC50 [5] was 26 nM.

`O=C(O)C1CN(Cc2ccc(-c3nc4cc(Cc5ccc(F)c(F)c5)ccc4s3)c(F)c2)C1` showed an Efficacy [2] of 19%, an Efficacy [3] of 151% and an EC50 [4] of 967 nM. It also gave an EC50 [5] of 30 nM.
